Test results as given in the EternaBench riboswitch data.

Tested on: MS2 coat protein
Experiment: apparent Kd, MS2 coat protein; higher = weaker binding; RNA-MaP array; FMN 200 µM where present
Method in brief: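 The apparent Kd comes from binding curves fitted cluster by cluster, filtered, and summarised as a median. Those curves followed SNAP-549-labelled MS2 coat protein from 0.7 or 1.5 nM, doubling to 3 µM, on Illumina sequencing-chip clusters where stalled E. coli RNA polymerase had transcribed the designs, without and then with constant ligand. The buffer was 100 mM Tris-HCl pH 7.5, 80 mM KCl, 4 mM MgCl2, BSA, DTT, yeast tRNA and Tween-20, and green signal was normalised to red-channel RNA signal and control-cluster median Fmax.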

[1] = designed as: OFF switch for flavin mononucleotide, no ligand
[2] = ligand present: flavin mononucleotide, designed as: OFF switch for flavin mononucleotide
[3] = designed as: ON switch for flavin mononucleotide, no ligand
[4] = ligand present: flavin mononucleotide, designed as: ON switch for flavin mononucleotide

Row | Sequence | apparent Kd [1] [nM] | apparent Kd [2] [nM] | apparent Kd [3] [nM] | apparent Kd [4] [nM]
1 | ACGAGUACAGGAUAUACAUGAGGAUCACCCAUGUGAGAAUUAAGUGGCGUACCACAAAGUAGAAGGGUACUCGA | 40.3 | 236 | – | –
2 | AACACGCUAACAAGCGACAUGAGGAUCACCCAUGUAAGGACACAGGAUAUCCGGAGUCAUAGGCCGGAGAAGGGUGAUCCUACC | – | – | 33.4 | 19.7
3 | GGGUUGCUACAAGGAUAUGAUGAAAGUGAGACAUCAGAAGGUGUAGUAUCACAUGAGGAUCACCCAUGUAGAACAACCCAAACC | – | – | 369 | 23
4 | CAGGUAGACUGAGGAUAUACAGACCUAGUCUAUCUAGGUCAAUUCCUUACAUGAGGAUCACCCAUGUAGAAGGCAGUCUGCCUG | 18.7 | 38.8 | – | –
5 | AUAUUUGUGUAGAAGGUACGUGAUUAGUUAUAGUAAGGAUAUACUGACAUGAGGAUCACCCAUGUAUAAAUGGUUAAAUGUUCU | – | – | 27.9 | 20
6 | UCCUCGUCAGGAUAUCCACGGAAUAGCGGGAUACCGAGCGUGGAGAAGGGACAUGAGGAUCACCCAUGUAAAAU | 29.4 | 61.2 | – | –
7 | UAGACAUGAGGAUCACCCAUGUACUGGAUUUCAACGCGAUCACAGGAUAUACGGGAUUCGUCCACGUAGAAGGGUGACAACGUC | – | – | 143 | 35.1
8 | GUAGCUAUCGCAGGAUAUCCUCAGGCGAAAGCCACAUGAGGAUCACCCAUGUAAAUAAAGUAUUUGGAGAAGGGCGAUAGCUAC | – | – | 710 | 36.1
9 | UGCUACAUGAGGAUCACCCAUGUAAUGUGGGAAUCGUUAGGACAGGAUAUGAUUGUAUUGUUUUUUCAGAAGGGUCAUUACUUU | 302 | 303 | – | –
10 | ACAUGAGACUAAGGAUAUGAUGUACCUAUAUGUGACAUGAGGAUCACCCAUGUGGUAAGUAUGAUUCAGAAGGUAGAGAUAUGU | – | – | 98.7 | 32.6
11 | GCAUGUCUUAAGGAUAUGCUUUGGCGUGAGCCGGCAGAAGGUAAGACAUGAGGAUCACCCAUGUUUUCCUAAAA | 20.5 | 140 | – | –
12 | CCGUUGGGCUAGAAGGCUCCGGGAGGACCGCGGAGAGGAUAUAGCACAUGAGGAUCACCCAUGUGGUAUGACCUUAUGUAUUCA | 33.6 | 65.1 | – | –
13 | CUUUUGUGAGGAUAUCAGUAGUAAAAAAAUAAAUUUACUACUGAGAAGGCACAUGAGGAUCACCCAUGUUCCUC | 42.2 | 296 | – | –
14 | CCGUUGAUGGGACAGGAUAUGACUGUCGUCACAUGAGGAUCACCCAUGUCCCGGCAAUGCCACCGUUAGAAGGGUCCCGUCUCGG | – | – | 16 | 15.9
15 | GCUGGUCAAGGAUAUGCAAUCGUGCUUCGGCACGUAAGAUCACAUGAGGAUCACCCAUGUAGAAGGUGACCAGC | 22.5 | 59.8 | – | –
16 | CUUUUGUGAGGAUAUCAGUUGUAAAAAAAUAAAAUUACUACUGAGAAGGCACAUGAGGAUCACCCAUGUUCCUC | 35 | 140 | – | –
17 | UGGUCAUGAUCAGGAUAUUAACAUGGGCUACAUUAAGAAGGGAUAGUGAGAUACGAACUGAACAUGAGGAUCACCCAUGUUGUU | – | – | 240 | 104
18 | CUUCAGUGAGGAUAUGGCAUGCGCUGAUAAGCGCUCUCACGCCAGAAGGCACAUGAGGAUCACCCAUGUAAAAC | 39.1 | 152 | – | –
19 | UGGUACAUGGGAGGAUAUGGAGUGAAGACAUGAGGAUCACCCAUGUUAUAAAUGCCGAGAGGCAACUAGAAGGCCCAUGUACCU | – | – | 77.7 | 14.3
20 | GGGUGAUGUAGAGGAUAUCCAGGACGAUACAGAGGAGAAGGCUACAUGAGGAUCACCCAUGUCACCGGGAUAAAGCUGUAGAGU | 39.8 | 109 | – | –
21 | GAGAGAGGGUGAGGAUAUUUAGUGAUAAUGAUAAAAGAAGGCACAGACAUGAGGAUCACCCAUGUGGGAAUAAUCCAGAGAGAG | – | – | 305 | 288
22 | CUUUUGUGAGGAUAUCAGUAGUAAUAAAAUAAAAUUACUACUGAGAAGGCACAUGAGGAUCACCCAUGUUCCUC | 40 | 182 | – | –
23 | ACAAAUGGAGGAUAUACAUGAGGAUCACCCAUGUAUAUCCUACAUAUGUGAUCUUUAUGUAGAAGGCCAUUUGA | 12.2 | 11.5 | – | –
24 | AGCACGAAAGUGCAACGAUGUACGAGAAGGACAUGAGGAUCACCCAUGUCGCUGUAACAGCACAUGUAGGAUAUCGUACAUCGA | 12.9 | 15.2 | – | –
25 | GAGUAGUAAGGAUAUGUCUCUGGUGGCUACGGUCACUAGAGGCAGAAGGUACAUGAGGAUCACCCAUGUUUUUU | 17.2 | 19.3 | – | –
26 | UUCAGCUCGUGAGGAUAUACAUGUGCUGGAAACAGCACUAAAGUUUUCACAUGAGGAUCACCCAUGUAGAAGGCACGAGCUGAG | 15.6 | 34.5 | – | –
27 | CGCAAGUAUACAUGAGGAUCACCCAUGUAAGAUAGGGUAAUCAGAAGGUACAAUUAGAGAUAGAGUAAGGAUAUGAAAUUUGCG | – | – | 358 | 94.5
28 | GGCGGACAUGAGGAUCACCCAUGUAAGGAUAUUAGGCGAUCGUCGAAAGACGAUAGCCUGAGAAGGUACGCGCC | 14.7 | 17.2 | – | –

Row | Sequence | apparent Kd [1] [nM] | apparent Kd [2] [nM] | apparent Kd [3] [nM] | apparent Kd [4] [nM]
29 | CAGACCGGCGUAGGAUAUGUCGACAUGAGGAUCACCCAUGUAAACCUUGUCUGGUCCGGUGUGUGACAGAAGGAUGUCGGCCAU | 14.6 | 27.9 | – | –
30 | ACGGAACAUGAGGAUCACCCAUGUAUCUGAGAUAAGCUCUCGCAGGAUAUUCAGAGAAGCCUAUCGGAGAAGGGUGACAGCAAA | – | – | 25.3 | 15.5
31 | UUUACAUGAGGAUCACCCAUGUAUGUCACCCAUGUGUGUAAUCAGGAUAUGAUAUCAAUAAUAAAUUAGAAGGGAUAACAUGAG | – | – | 59.5 | 75.1
32 | UGUUGUAUUACAGGAUAUCUAGGAUUUUUAUUUAGAGAAGGGUAUUCACAUGAGGAUCACCCAUGUAUAUACGAGGAAGUUGUG | – | – | 40.2 | 41.3
33 | UGGUACAUGGGAGGAUAUCAUGUAUUCACAUGAGGAUCACCCAUGUCGAUGGAGACAUCGGAGAUUGAGAAGGCCCAUGUACCU | – | – | 1270 | 46.9
34 | AGCGUGGUCCACUUGGACGCCUACGAGGAUAUCCUGUCACAUGAGGAUCACCCAUGUAGGCACACGGAGAAGGCGUAGACUUAA | – | – | 25.8 | 6.8
35 | UUUUAACAUGAGGAUCACCCAUGUGAGGAUAUCGAAAUUUAUAUUUAUAUUUAUAUAACGAGAAGGCACAUUUU | 72.4 | 87.6 | – | –
36 | CUCUUGUGAGGAUAUCAGUAGUAAAAAAAUAAAAUUACUACUGAGAAGGCACAUGAGGAUCACCCAUGUGUCUU | 14 | 13.1 | – | –
37 | ACAUGCGGAUGAGGAUAUUCAUUUAUGAGGAUAGAAGAAGGCAUACAUGAGGAUCACCCAUGUAUACGCAUGAGGAUCCCUUAU | 41.1 | 40 | – | –
38 | CAGUGCUGUUGAGAGGAUAUGCGGCGACGGACAUGAGGAUCACCCAUGUUAGCGACAGCGUUGCGGCAGAAGGCUCUGCCCGCUG | – | – | 21 | 13.7
39 | AUAAAACAUGAGGAUCACCCAUGUCAACAAAGUCGAGGAUAUGGGUAAAUAAAAUAAGAACCAGAAGGCGAAUAAU | – | – | 597 | 132
40 | GUUCUGCCUCCUGCCGGAACAUGAGGAUCACCCAUGUUGCCUGAGGAUAUCCUAUGGCUCCCACAGGAGAAGGCAGGCAACAUA | 86.2 | 371 | – | –
41 | CUAGUACAUGAGGAUCACCCAUGUCAGGAUAUUGGAUAUGACAUGGAAAACAUGUUAACAAGAAGGGACUAUAG | 245 | 209 | – | –
42 | GUGUGCUGAGGAUAUACAGAGGAAGAUAAGAUAAGAUAAUCACAUGAGGAUCACCCAUGUAGAAGGCAGAGUGU | 23.7 | 35.5 | – | –
43 | ACAUGACAUGAGGAUCACCCAUGUGAGGAUAUGCGAAAAAAAAAAAAAAAAAAAAAAAGCAGAAGGCACAAAAA | 180 | 280 | – | –
44 | AGUAGAUCAGGAUAUACGUGAAAGGUCAAAGUGUCCCUUCUACAUGAGGAUCACCCAUGUAGAAGGGAUCUACA | 12.8 | 12.5 | – | –
45 | UAUUAAUACGAAGGAUAUGGUUACAUGAGGAUCACCCAUGUAUGUAUAUUGAUCUAGAUAUUUAACCAGAAGGUCGGGAGUAAA | 39 | 38.2 | – | –
46 | UGGUACUAGGGAGGAUAUGGGCAGAUACAUGAGGAUCACCCAUGUUUAAGAAUGCCGAGAGGCAACUAGAAGGCCCUAGUACCU | – | – | 553 | 25.5
47 | AAAUAAACUAGCAUAAUAACCUCACAUGAGGAUCACCCAUGUAAGGAUAUCUGUCCUAAAAGGACAGAGAAGGUACGUGCUAGG | 4.72 | 4.88 | – | –
48 | AUAUGAUAGAUAGGAUAUACUAUGGUUUAAGAAGUAGAAGGAUCAAUUGGGAAAUGUACAUGAGGAUCACCCAUGUUAUAGGUU | – | – | 35.2 | 33.5
49 | UUUUAGCAAGGAUAUACAUUUUUUUUAUUAUCCUCAUUAUUACAUGAGGAUCACCCAUGUAGAAGGUGCAUUUU | 75.9 | 81.5 | – | –
50 | UUUUAACAUGAGGAUCACCCAUGUGAGGAUAUCGAAAUUUAUAUUAAUAUUAAUAUAUCGAGAAGGCACAUUUU | 79.8 | 104 | – | –
51 | CGCUACAUGAGGAUCACCCAUGUACUAACUUGCACGUGAACGAGAAGGCCACAGCAACCCUGCGUGGAGGAUAUCGUGGUGCCA | – | – | 8.49 | 7.48
52 | UUUCCCUGUGUGAGGAUAUACUUGUUUGGGUUUUUGUAGAAGGCACAUGAGGAUCACCCAUGUACUCUGUCGUG | 23.3 | 55.8 | – | –
53 | CCAGAGGUCACAGGAUAUGACUUGUCCAAUUAGUCAGAAGGGUGAAUCACAUUAUGUAUACAUGAGGAUCACCCAUGUCCUACG | – | – | 214 | 1040
54 | CGCACUAUACAUGAGGAUCACCCAUGUUAAUAUGAGAUAGUCAGAAGGCAUUGUAUGAGAAAUUAUGAGGAUAUGAAUAGUGCG | – | – | 106 | 32.8
55 | ACGCCCUGAGGAUAUCUUAUCCCGCACAUGAGGAUCACCCAUGUUCUCCUCCGGGCUCCGAGAGAAGGCAGGCCCA | 30.7 | 41.2 | – | –
